Data from ChEMBL document CHEMBL1212899, “Strategies for recognition of stem-loop RNA structures by synthetic ligands: application to the HIV-1 frameshift stimulatory sequence” (J Med Chem, 2010).
pKd: −log10 of the molar value.

How the values were obtained:
Nucleic Acid [1] = assay: Binding affinity to HIV1 frameshift-stimulating RNA by fluorescence titration; assay type: nucleic-acid assay, Human immunodeficiency virus 1; settings: for pKd: read-out: Kd
Procedure, shortened: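 5′-Cy3-labelled HIV-1 FSS RNA (400 or 500 nM) in 1X PBS pH 7.2 was heated to 65 °C for 4 min, then MgCl2 was added. Compound was titrated in over 100 nM–10 μM, with at least 10 min equilibration per step. Cy3 emission at 564.1 nm was dilution-corrected, and ΔFU was fit to a 1:1 model with ligand depletion to give KD. At least 2 titrations were run.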

[2] = Dissociation constant Kd of the compound; assay type: physicochemical
Nucleic Acid [3] = assay: Binding affinity to HIV1 frameshift-stimulating RNA by fluorescence titration in presence of yeast tRNA; assay type: nucleic-acid assay, Human immunodeficiency virus 1; settings: for pKd: read-out: Kd
Procedure, shortened: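 Cy3-labelled HIV-1 FSS RNA was premixed with yeast total tRNA competitor (8 or 16 μM) in 1X PBS pH 7.2 with MgCl2, then titrated with compound. Fluorescence was read at 564.1 nm after at least 10 min equilibration per addition. Dilution-corrected ΔFU was fit to a 1-site ligand-depletion model for KD.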

[4] = Cytotoxicity against human fibroblast up to 10 uM; assay type: cell-based; settings: in the assay text read “up to 1 mM” for “up to 10 uM”
Procedure, shortened: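 Human fibroblasts were grown in DMEM with 5% FBS at 37 °C and 5% CO2, seeded at 3.2 × 10^4 cells/well, and grown 48 h to about 80% confluence. Cells were exposed to compound in DMEM for 24 h, with mitomycin C as control. MTT was added for 4 h, formazan was dissolved in isopropanol, and absorbance was read at 600 nm.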

pKd (Nucleic Acid [1])	pKd [2]	pKd (Nucleic Acid [3])	Structure (SMILES)	further results
6.46	5.10	6.70	CCc1nc2ccccc2cc1C(=O)N[C@@H](CSSC[C@H](NC(=O)c1cc2ccccc2nc1CC)C(=O)N1CCC[C@H]1C(=O)N[C@@H](Cc1ccccc1)C(=O)NCCCN)C(=O)N1CCC[C@H]1C(=O)N[C@@H](Cc1ccccc1)C(=O)NCCCN	
6.48	4.95	6.41	CCc1nc2ccccc2cc1C(=O)N[C@@H](C/C=C/C[C@H](NC(=O)c1cc2ccccc2nc1CC)C(=O)N1CCC[C@H]1C(=O)N[C@@H](Cc1ccccc1)C(=O)NCCCN)C(=O)N1CCC[C@H]1C(=O)N[C@@H](Cc1ccccc1)C(=O)NCCCN	
6.37			Cc1nc2ccccc2cc1C(=O)N[C@@H](CSSC[C@H](NC(=O)c1cc2ccccc2nc1C)C(=O)N1CCC[C@H]1C(=O)N[C@@H](Cc1ccccc1)C(=O)NCCCN)C(=O)N1CCC[C@H]1C(=O)N[C@@H](Cc1ccccc1)C(=O)NCCCN	
6.19			NCCCNC(=O)[C@H](Cc1ccccc1)NC(=O)[C@@H]1CCCN1C(=O)[C@H](CSSC[C@H](NC(=O)c1cnc2ccccc2c1)C(=O)N1CCC[C@H]1C(=O)N[C@@H](Cc1ccccc1)C(=O)NCCCN)NC(=O)c1cnc2ccccc2c1	
5.85			CCc1nc2cc3c(cc2cc1C(=O)N[C@@H](CSSC[C@H](NC(=O)c1cc2cc4c(cc2nc1CC)OCO4)C(=O)N1CCC[C@H]1C(=O)N[C@@H](Cc1ccccc1)C(=O)NCCCN)C(=O)N1CCC[C@H]1C(=O)N[C@@H](Cc1ccccc1)C(=O)NCCCN)OCO3	
6.64			NCCCNC(=O)[C@H](Cc1ccccc1)NC(=O)[C@@H]1CCCN1C(=O)[C@H](CSSC[C@H](NC(=O)c1ccc2c(c1)C(=O)c1ccccc1C2=O)C(=O)N1CCC[C@H]1C(=O)N[C@@H](Cc1ccccc1)C(=O)NCCCN)NC(=O)c1ccc2c(c1)C(=O)c1ccccc1C2=O	

The remaining lines, values behind:

Structure (SMILES)	pKd (Nucleic Acid [1])	pKd [2]	pKd (Nucleic Acid [3])	further results
CCc1nc2ccccc2cc1C(=O)O	6.54			Kd (Nucleic Acid [3]): Not Active
C=CC[C@H](NC(=O)c1cc2ccccc2nc1CC)C(=O)N1CCC[C@H]1C(=O)N[C@@H](Cc1ccccc1)C(=O)NCCCN	6.33			Kd (Nucleic Acid [3]): Not Active
CCc1nc2ccccc2cc1C(=O)N[C@@H](C/C=C\C[C@H](NC(=O)c1cc2ccccc2nc1CC)C(=O)N1CCC[C@H]1C(=O)N[C@@H](Cc1ccccc1)C(=O)NCCCN)C(=O)N1CCC[C@H]1C(=O)N[C@@H](Cc1ccccc1)C(=O)NCCCN	6.74	5.33	6.59	Activity [4]: Non-toxic
CCc1nc2ccccc2cc1C(=O)N[C@@H](CCCC[C@H](NC(=O)c1cc2ccccc2nc1CC)C(=O)N1CCC[C@H]1C(=O)N[C@@H](Cc1ccccc1)C(=O)NCCCN)C(=O)N1CCC[C@H]1C(=O)N[C@@H](Cc1ccccc1)C(=O)NCCCN	5.90	4.91	5.85	
NCCCNC(=O)[C@H](Cc1ccccc1)NC(=O)[C@@H]1CCCN1C(=O)[C@@H](N)CSSC[C@H](N)C(=O)N1CCC[C@H]1C(=O)N[C@@H](Cc1ccccc1)C(=O)NCCCN				Kd (Nucleic Acid [1]): Not Active
NC[C@@H]1O[C@H](O[C@H]2[C@@H](O)[C@H](O[C@@H]3[C@@H](O)[C@H](N)C[C@H](N)[C@H]3O[C@H]3O[C@H](CN)[C@@H](O)[C@H](O)[C@H]3N)O[C@@H]2CO)[C@H](N)[C@@H](O)[C@@H]1O [FRAMYCETIN]		5.59		
